Only a selection was taken, and hits are over-represented in it overall.
ABCB1 inh: blocks JC-1 efflux by human ABCB1 transporter; P08183; AID 1326; hit rate 0.067% among 190,000; CCRF-Adr cells, flow cytometry; inhibition, % at 6.6 µM; in the data active = inhibition above about 40%;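 note: 0% = vehicle and 100% = reference inhibitor; higher value means more JC-1 retained so stronger ABCB1 efflux block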
ABCB6 inh MLPCN: human ABCB6 transporter inhibition; Q9NP58; fluorescence ratio to DMSO, % at 10 µM; K562-ABCB6 porphyrin accumulation, flow cytometry, 1 h; hits give low values; AID 602162; hit rate 0.19% among 360,000;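 active = fluorescence ratio to DMSO below 75%, the collection mean minus 3 SD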;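 note: signal is porphyrin accumulated inside mitochondria; 100% equals median channel fluorescence of DMSO control wells; lower ratio means ABCB6 inhibition with less porphyrin fluorescence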
Target sequence (Q9NP58 whole entry, looked up): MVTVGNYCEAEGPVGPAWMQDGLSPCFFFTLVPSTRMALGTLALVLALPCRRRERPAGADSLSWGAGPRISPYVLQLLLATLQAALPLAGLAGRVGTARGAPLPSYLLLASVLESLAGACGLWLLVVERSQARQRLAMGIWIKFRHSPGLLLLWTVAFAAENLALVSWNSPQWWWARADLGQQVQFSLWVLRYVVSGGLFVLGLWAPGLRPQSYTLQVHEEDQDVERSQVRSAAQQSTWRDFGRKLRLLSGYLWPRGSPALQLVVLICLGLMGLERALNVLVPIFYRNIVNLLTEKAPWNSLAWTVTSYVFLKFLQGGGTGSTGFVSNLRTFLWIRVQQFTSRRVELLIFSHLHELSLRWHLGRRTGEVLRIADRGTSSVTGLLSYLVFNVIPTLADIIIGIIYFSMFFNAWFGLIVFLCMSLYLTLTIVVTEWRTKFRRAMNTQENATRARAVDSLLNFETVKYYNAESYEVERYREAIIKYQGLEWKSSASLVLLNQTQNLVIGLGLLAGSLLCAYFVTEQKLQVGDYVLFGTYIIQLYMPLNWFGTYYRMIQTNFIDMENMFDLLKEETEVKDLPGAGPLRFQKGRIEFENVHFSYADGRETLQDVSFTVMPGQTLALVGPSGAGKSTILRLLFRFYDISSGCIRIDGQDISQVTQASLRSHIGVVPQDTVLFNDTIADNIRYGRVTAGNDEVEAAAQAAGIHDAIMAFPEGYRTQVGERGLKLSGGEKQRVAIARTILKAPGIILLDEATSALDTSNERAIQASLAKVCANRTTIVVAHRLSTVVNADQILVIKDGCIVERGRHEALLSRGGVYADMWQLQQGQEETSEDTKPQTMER
ABCG2 inh: inhibitors of human ABCG2 transporter, ABCB1 counter-screen | Q9UNQ0 | IgMXP3 cells, JC-1 efflux, flow cytometry | inhibition, % at 6.6 µM | hit rate 0.1% among 190,000 | AID 1325;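 active = inhibition above 80%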;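 note: 0% = DMSO and 100% = nicardipine control wells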
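material = IgMXP3 (ABCG2) plus far-red-tagged CCRF-Adr (ABCB1) cells | amount = 3 million cells/mL, equal mix of both lines | also added = JC-1 transporter substrate | dosing = one concentration, 6.6 µM final | schedule = 10 min at 25 °C | measured by = flow cytometric JC-1 green MFI at 530 nm | read-out basis = percent efflux inhibition, scaled nicardipine 100% to DMSO 0%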
FLuc stim CS: firefly luciferase counter-screen for stimulation assays; P08659; ATPlite luciferase biochemical, luminescence, 10 min; 0 = ATP-free wells, 1 = DMSO control; activation factor at 10 µM; 200,000 tested, under 10 active; AID 1027;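 active = luciferase activation factor, scaled between plate controls, of at least 2 with compound at 10 µM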
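Material: Luciferase/luciferin reagent mix | Doses: Test compounds dosed from 2 mM stocks in 100% DMSO | Timing: 10 min incubation after luciferase reagent addition, room temperature | Measured by: Luminescence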
Diaph act CS: counter-screen for diaphorase-based assays: diaphorase activators and chemical reducers. Diaphorase/resazurin coupled assay, resorufin fluorescence, 16 min; hits give high values; 1 = vehicle wells, 0 = NADH-free wells. activation factor at 20 µM. hit rate 0.005% among 190,000. AID 1229;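 active = diaphorase activity raised at least twofold by the compound at 20 µM; inactive = activation factor below 2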
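Assay system: bacterial diaphorase enzyme (C. kluyveri) / Input: enzyme 0.07 U/mL final / Medium: 50 mM HEPES pH 7.4 with 4.542 mM MgCl2, 0.005% Tween 20 / Doses: single compound dose of 20 µM, 1% DMSO final / Incubation: 16 min enzyme reaction, ambient temperature / Signal: fluorescence, excitation 544 nm and emission 590 nm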
FLuc inhib CS: counter-screen for luciferase assay inhibitors: firefly luciferase inhibition. P08659. ATPLite firefly luciferase biochemical luminescence, 10 min. inhibition, % at 10 µM. hit rate 1.5% among 200,000. AID 1006;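 active = inhibition above about 50% when tested at 10 µM, limit read from the data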
* hit, by the source's call; . = not tested or not shown.

SMILES	ABCB1 inh	ABCB6 inh MLPCN	ABCG2 inh	FLuc stim CS	Diaph act CS	FLuc inhib CS
COc1ccc([N+](=O)[O-])cc1NC(=O)COC(=O)Cc1cc(OC)c(OC)c(OC)c1	1	102	22	1	1	-2
CN(Cc1ccc2ccccc2c1)C(=O)c1ccc(C(F)(F)F)cc1	.	83	.	.	.	.
CS(=O)(=O)c1ccc(Cl)c(C(=O)Nc2ccc3nc(N4CCOCC4)sc3c2)c1	.	99	.	.	.	.
c1cc(-c2noc(CC3CCCCC3)n2)ccn1	0	103	1	1.1	0.9	-8
CCOc1ccc(NS(=O)(=O)c2c(C)nc3sc(CC)nn3c2=O)cc1	.	99	.	.	.	.
Cc1ccc(-c2nc(-c3ccccn3)no2)cc1Cl	2	96	55	0	0.8	95*
CCc1ccc(-c2ccc(SCC(=O)NCC3CCCO3)nn2)cc1 (centres undefined)	0	97	4	0.2	0.9	80*
CC(C)N(C(=O)CSc1n[nH]c(=O)n1CCc1ccccc1)C(C)C	.	100	.	.	.	.
CN(C(=O)c1ccco1)c1nc2c(s1)CCCC2	0	100	0	0.2	0.9	77*
O=C(Nc1ccccc1)c1cc2ccccc2o1	1	97	6	0.3	0.9	74*
N/C(=N\OC(=O)c1ccco1)c1ccccc1	0	99	-1	0.4	0.9	58*
N/C(=N\OC(=O)c1ccc2c(c1)OCO2)c1cccnc1	0	99	3	0	1	97*
N/C(=N\N=C\c1ccc2c(c1)OCO2)c1nonc1N	-5	108	-10	0.2	0.9	78*
CCC(CC)C(=O)OCC(=O)C1(O)CCC2C3CCC4=CC(=O)CCC4(C)C3C(O)CC21C (centres undefined)	.	99	.	.	.	.
CCOC(=O)c1c(C)c(C(=O)Nc2ccc3c(c2)OCO3)c(C)n1C	1	104	14	1	1	3
Cc1ccc(-n2cnc3scc(-c4cccs4)c3c2=O)cc1	0	97	3	1	0.8	-3
Cc1ccc(-c2nc(-c3ccccn3)no2)cc1	0	97	8	0	0.9	97*
COc1ccccc1N1CCN(S(=O)(=O)c2cn(C)nc2C)CC1	.	89	.	.	.	.
CC(C)Oc1ccc(C(=O)Nc2nnc(SCC(=O)N3CCOCC3)s2)cc1	1	104	13	0	0.8	97*
CCOc1ccc(-c2cn3ccccc3n2)cc1[N+](=O)[O-]	1	107	20	0.2	0.9	78*
COc1cccc(OCc2nc3ccccc3[nH]2)c1	0	103	3	0.5	0.7	52*
COc1ccc(NC(=O)c2cc3ccccc3o2)cc1	0	91	1	0.5	0.9	53*
Cc1onc(-c2c(F)cccc2Cl)c1C(=O)OCC(=O)N(C)c1ccccc1	.	104	.	.	.	.
CC(C)Cc1cc(C(=O)Nc2sc3c(c2C#N)CCC3)no1	0	98	0	1	0.9	-2
Brc1ccc(OCc2nc3ccccc3[nH]2)cc1	.	101	.	.	.	.
SMILES	ABCB1 inh	ABCB6 inh MLPCN	ABCG2 inh	FLuc stim CS	Diaph act CS	FLuc inhib CS
COc1ccc(-c2cc3nc[nH]c(=O)c3s2)cc1	0	97	0	0.3	0.9	72*
CC(C)(C)n1cnc2cc(NC(=O)c3ccccc3)ccc21	.	96	.	.	.	.
Cc1nn(-c2ccccc2)c(Cl)c1/C=N/NC(=O)c1ccc(NS(=O)(=O)c2cccs2)cc1	0	.	2	0.3	0.8	71*
CC(C)COc1cccc(C(=O)N(C)CC(=O)Nc2cccc3ccccc23)c1	.	99	.	.	.	.
Cc1ccccc1-n1c(C)cc(/C=N/NC(=O)c2ccncc2)c1C	1	104	4	0.4	1	55*
Cc1ccc(Nc2nc(CSc3nnnn3C)cs2)cc1	0	101	2	0.4	0.8	62*
C/C(=N\Nc1nc2ccccc2[nH]1)c1ccc(N2CCOCC2)cc1	0	94	2	0.1	0.9	94*
C(=N\NC1=Nc2cccc3cccc1c23)/c1ccccc1	0	140	-6	0.3	0.9	67*
Cc1nc2sc(-c3ccccc3)cc2c(=O)[nH]1	0	102	26	0.1	0.9	90*
CCOC(=O)c1cccc(C2=CC(=O)C[C@H](c3ccc(Cl)cc3)C2)c1	.	95	.	.	.	.
CCOC(=O)c1c(NC(=O)CC)sc2c1CCN(Cc1ccccc1)C2	.	97	.	.	.	.
CC(=O)c1ccc(NC(=O)/C(=C\c2ccc(F)cc2)NC(=O)c2ccco2)cc1	.	74*	.	.	.	.
O=C(Nc1nnc(SCC(=O)N2CCCc3ccccc32)s1)c1cccc2ccccc12	0	90	-5	1	0.8	4
Cc1ccc(C(=O)O/N=C(\N)c2ccc(Br)cc2)cc1	-1	98	15	0.7	0.9	30
CCCc1nnn(S(=O)(=O)c2ccc([N+](=O)[O-])cc2)c1CCC	.	105	.	.	.	.
NC(=NCc1ccccc1)NN=Cc1ccnc2ccccc12	.	96	.	.	.	.
CN(CC1CCCN(CCc2cccc(C(F)(F)F)c2)C1)C(=O)c1cc2ccccc2o1 (centres undefined)	.	98	.	.	.	.
Cn1cccc1C(=O)C(=O)Nc1ccc(Cl)cc1	1	94	14	0.4	1	62*
Cn1c(/N=C/c2ccc3c(c2)OCO3)nc2ccccc21	0	94	1	0.1	1	91*
C/C(=N\NC(=O)c1ccc(Cl)cc1)c1cccs1	1	103	3	0.1	0.9	90*
CC(=O)c1sc(NC(=O)c2cc(=O)c3ccccc3o2)nc1C	-1	94	1	0.2	1	83*
Clc1cccc(/C=N/Nc2ncnc3ccccc23)c1	0	102	9	0.7	0.9	34
CC(NC(=O)Cc1ccccc1)C(=O)O (centres undefined)	.	100	.	.	.	.
Cc1csc(NC(=O)c2cc3c(s2)CCCCC3)n1	1	94	4	0.1	1	95*
CCOC(=O)c1ccc(N2C(=O)Cc3ccccc3C2=O)cc1	.	95	.	.	.	.
Cc1ccc2nc(-c3ccccn3)oc2c1	0	92	3	0.2	0.9	84*
O=C(Nc1cccc2ccccc12)c1ccc2sc([C@H]3C[C@H](O)[C@@H](CO)O3)nc2c1	.	94	.	.	.	.
O=C(Nc1ccc2nsnc2c1)c1ccc2c(c1)OCO2	-1	109	2	0.3	0.8	70*
COc1cc(/C=N/O)ccc1OCc1ccc(Cl)cc1	1	.	10	0.6	1.1	43

Compound activity (PubChem)
